Screening data from PubChem BioAssay.
NRP1-CendR mod = alters CendR peptide binding to human NRP-1; inhibition, % at 25 µM; FAM-RPARPAR peptide binding to NRP-1, fluorescence polarization; 0.85% of 360,000 active; O14786;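 active = inhibition or corrected inhibition above about 18%, plus a signal ratio from 0.5 to 1.5, limit read from the data, passing the limit was not always enough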
ASAP1 GAP inh = blocks human ASAP1-stimulated Arf1 GTP hydrolysis | Q9ULH1 | GDP FP detection | inhibition, % at 16.5 µM | 0.19% of 360,000 active | AID 624377; in the data active = inhibition above about 25%
Target sequence (Q9ULH1 325-724 limits assumed): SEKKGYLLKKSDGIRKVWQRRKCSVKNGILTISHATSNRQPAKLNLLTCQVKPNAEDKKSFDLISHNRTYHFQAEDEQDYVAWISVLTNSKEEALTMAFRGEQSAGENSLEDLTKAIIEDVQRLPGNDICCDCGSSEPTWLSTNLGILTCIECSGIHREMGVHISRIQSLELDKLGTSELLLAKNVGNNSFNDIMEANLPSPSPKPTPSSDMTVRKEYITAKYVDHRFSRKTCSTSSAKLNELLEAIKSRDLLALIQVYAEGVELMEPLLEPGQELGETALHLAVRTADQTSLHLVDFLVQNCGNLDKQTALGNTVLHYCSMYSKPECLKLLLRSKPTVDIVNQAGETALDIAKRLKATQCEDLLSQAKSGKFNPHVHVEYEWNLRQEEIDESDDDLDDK
V-ATPase pH = yeast V-ATPase proton transport regulation by pHLuorin; S. cerevisiae, pHLuorin cytosolic pH fluorescence; response, % at 10 µM; 0.37% of 350,000 active; in the data active = response mostly above about 7.3%, no sharp cut-off; inactive = mostly below about 5.4%; note: actives read high
Granule exo inh = lytic granule exocytosis inhibition | TALL-104 LAMP-1 surface exposure, flow cytometry; cells stimulated with thapsigargin and PMA | inhibition, % at 10 µM | 0.66% of 360,000 active;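 active = inhibition above about 55%, limit read from the data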
ARFGAP1 inh = inhibitors of rat ARFGAP1; Q62848; Arfgap1-stimulated ARF1 GTP hydrolysis, GDP FP detection; inhibition, % at 16.5 µM; 0.26% of 360,000 active; AID 651572;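 active = inhibition above a per-plate limit, mean inhibition of low control wells plus 3 SD, cut at about 25% in these data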
Target sequence (Q62848 1-136 limits assumed): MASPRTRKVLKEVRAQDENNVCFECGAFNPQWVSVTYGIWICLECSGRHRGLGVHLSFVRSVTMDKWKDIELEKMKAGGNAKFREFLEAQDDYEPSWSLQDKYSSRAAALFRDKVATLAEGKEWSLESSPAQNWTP
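System: truncated rat Arfgap1 GAP domain / Benchmarks: high control wells lacking Arfgap1, low control full reaction with DMSO / Times: compound-enzyme preincubation 20 min, reaction 120 min, detection 60 min, 25 °C / Repeats: one replicate per compound / Also added: human ARF1(Δ1-17)-GTP substrate / Measured by: Tracer-displacement fluorescence polarization with EDTA stop, 620/688 nm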
A number is an active result. In the library only some 2.2% were active in any assay of this set; here they are far more common.

`CCCNC(=O)c1onc(CSc2ccccn2)c1C(=O)NCCC` gave NRP1-CendR mod inactive, ASAP1 GAP inh inactive, V-ATPase pH 21.6, Granule exo inh inactive and ARFGAP1 inh inactive.
Screening Cc1nn(-c2ccc(F)cc2)c(Cl)c1/C=C/C(=O)N1CCNC(=O)C1 returned NRP1-CendR mod inactive, ASAP1 GAP inh inactive, V-ATPase pH inactive, Granule exo inh inactive and ARFGAP1 inh inactive.
`CCOC(=O)N1CCN(C(=O)c2ccc(C#CC3(O)CCCCC3)cc2)CC1` gave NRP1-CendR mod inactive, ASAP1 GAP inh inactive, V-ATPase pH inactive, Granule exo inh inactive and ARFGAP1 inh inactive.
For CCCN1C(=O)/C(=C/c2ccc(C)o2)SC1=Nc1ccc(OC)cc1 the results were NRP1-CendR mod inactive, ASAP1 GAP inh inactive, V-ATPase pH inactive, Granule exo inh 80.5 and ARFGAP1 inh inactive.
For CCOc1nc(-c2ccccc2)c2cc(C)ccc2n1 the results were NRP1-CendR mod 20, ASAP1 GAP inh inactive, V-ATPase pH inactive, Granule exo inh inactive and ARFGAP1 inh inactive.
Screening CC(C)NC(=O)c1c(CSc2ccccc2)noc1C(=O)NCc1ccccc1 returned NRP1-CendR mod 32.1, ASAP1 GAP inh inactive, V-ATPase pH inactive, Granule exo inh inactive and ARFGAP1 inh inactive.
COc1ccc([C@H]2[C@H]3C=CC[C@@H](C)[C@@H]3C(=O)N2Cc2ccccc2)cc1Cl was read as NRP1-CendR mod 28, ASAP1 GAP inh inactive, V-ATPase pH inactive, Granule exo inh inactive and ARFGAP1 inh inactive.
Screening CCNC(=O)N1CCN(c2ccc(N3CCN(C(=O)NCC)[C@@H](C)C3)c(C)c2)[C@@H](C)C1 returned ASAP1 GAP inh inactive and ARFGAP1 inh inactive.
`COC(=O)c1ccccc1NC(=O)CSc1nc(N)cc(N)n1` gave NRP1-CendR mod inactive, ASAP1 GAP inh inactive, V-ATPase pH inactive, Granule exo inh inactive and ARFGAP1 inh inactive.
For Cc1cc(Oc2cccnc2)ccc1NC(=O)Cc1c[nH]c2ccccc12 the results were ASAP1 GAP inh inactive and ARFGAP1 inh inactive.
For CCOc1ccc(/C=C/C2=Cc3c(sc(NC(=O)CSc4n[nH]c(N)n4)c3C#N)C(C)(C)C2)cc1 the results were NRP1-CendR mod inactive, ASAP1 GAP inh inactive, V-ATPase pH inactive, Granule exo inh 78 and ARFGAP1 inh inactive.
Screening NC(=S)N/N=C/c1cc([N+](=O)[O-])ccc1OCCOc1ccccc1 returned NRP1-CendR mod 25.4, ASAP1 GAP inh inactive, V-ATPase pH inactive, Granule exo inh inactive and ARFGAP1 inh inactive.
Screening CC(=O)N1c2ccc(S(=O)(=O)N3CCC(C(=O)Nc4cccc(C)c4)CC3)cc2CC1C (configuration not stated) returned NRP1-CendR mod 31.3, ASAP1 GAP inh inactive, V-ATPase pH inactive, Granule exo inh inactive and ARFGAP1 inh inactive.
Screening CCN(CC)CCn1c(NCc2cccc(OC)c2OC)nc2ccccc21 returned NRP1-CendR mod 21.2, ASAP1 GAP inh inactive, V-ATPase pH inactive, Granule exo inh inactive and ARFGAP1 inh inactive.
For O=S(=O)(c1ccccc1)N1CCCc2nc(-c3ccc(F)cc3)ccc21 the results were ASAP1 GAP inh inactive and ARFGAP1 inh inactive.
For O=S(=O)(NC(CO)Cc1ccccc1)c1ccc(Br)cc1F (configuration not stated) the results were NRP1-CendR mod inactive, ASAP1 GAP inh inactive, V-ATPase pH inactive, Granule exo inh inactive and ARFGAP1 inh inactive.
Screening Cc1cccc(NC(=O)c2cccc(S(=O)(=O)NCc3ccccc3)c2)n1 returned NRP1-CendR mod inactive, ASAP1 GAP inh inactive, V-ATPase pH inactive, Granule exo inh inactive and ARFGAP1 inh inactive.
COc1ccc(NC(=O)Nc2cc(C)cc(C)c2)cn1 was read as NRP1-CendR mod inactive, ASAP1 GAP inh inactive, V-ATPase pH inactive, Granule exo inh inactive and ARFGAP1 inh inactive.
For CCCN1C(=O)/C(=C/c2ccc(C)o2)SC1=Nc1ccc(OCC)cc1 the results were NRP1-CendR mod inactive, ASAP1 GAP inh inactive, V-ATPase pH inactive, Granule exo inh 70.4 and ARFGAP1 inh inactive.
`CCCn1nc2cc(C(=O)NCCc3ccc(C)cc3)ccc2c1OCC` gave NRP1-CendR mod 25.5, ASAP1 GAP inh inactive, V-ATPase pH inactive, Granule exo inh inactive and ARFGAP1 inh inactive.
Screening OCC1(CCc2ccccc2)CCCN(CCCc2ccccc2)C1 (configuration not stated) returned NRP1-CendR mod inactive, ASAP1 GAP inh inactive, V-ATPase pH inactive, Granule exo inh inactive and ARFGAP1 inh inactive.
For Clc1ccccc1-c1nnc2sc(-c3ccc4c(c3)OCO4)nn12 the results were NRP1-CendR mod inactive, ASAP1 GAP inh inactive, V-ATPase pH 15.8, Granule exo inh inactive and ARFGAP1 inh inactive.
Screening CNC(=O)c1ccccc1Sc1ccccc1C#N returned NRP1-CendR mod 32, ASAP1 GAP inh inactive, V-ATPase pH inactive, Granule exo inh inactive and ARFGAP1 inh inactive.
For O=C(Cc1c[nH]c2ccccc12)NCC(=O)Nc1ccc(F)c(F)c1F the results were NRP1-CendR mod inactive, ASAP1 GAP inh inactive, V-ATPase pH inactive, Granule exo inh inactive and ARFGAP1 inh inactive.
`C=CCOc1c(CNc2ncn[nH]2)cccc1OCC` gave NRP1-CendR mod 28, ASAP1 GAP inh inactive, V-ATPase pH inactive, Granule exo inh inactive and ARFGAP1 inh inactive.
COc1ccc(NC2CCCCC2NS(=O)(=O)c2ccc(C)cc2)cc1 (configuration not stated) was read as NRP1-CendR mod inactive, ASAP1 GAP inh inactive, V-ATPase pH 21.0, Granule exo inh inactive and ARFGAP1 inh inactive.
Nc1ccc(C#Cc2c(-c3ccsc3)oc3ccc(N4CCOCC4)cc23)cc1 was read as NRP1-CendR mod 26, ASAP1 GAP inh inactive, V-ATPase pH inactive, Granule exo inh inactive and ARFGAP1 inh inactive.
Screening O=C(c1ccccc1F)N1CCN(c2ccccc2)CC1 returned NRP1-CendR mod inactive, ASAP1 GAP inh inactive, V-ATPase pH inactive, Granule exo inh inactive and ARFGAP1 inh inactive.
`COc1ccccc1NC(=O)Nc1nc(CC(=O)N2CCN(c3ccc(F)cc3)CC2)cs1` gave NRP1-CendR mod inactive, ASAP1 GAP inh inactive, V-ATPase pH inactive, Granule exo inh inactive and ARFGAP1 inh inactive.
Screening O=C1CCCc2c1cc(C(=O)NC1CCSC1=O)c(=O)n2-c1ccccc1 (configuration not stated) returned NRP1-CendR mod 30, ASAP1 GAP inh inactive, V-ATPase pH inactive, Granule exo inh inactive and ARFGAP1 inh inactive.
For COc1ccc(N/N=C(/N=Nc2nc(C)cc(=O)[nH]2)c2ccccc2)cc1 the results were NRP1-CendR mod 43.7, ASAP1 GAP inh inactive, V-ATPase pH inactive, Granule exo inh inactive and ARFGAP1 inh inactive.
Screening CC1(C)CC(CCNC(=O)CCl)(c2ccccc2)CCO1 (configuration not stated) returned NRP1-CendR mod 26, ASAP1 GAP inh inactive, V-ATPase pH inactive, Granule exo inh inactive and ARFGAP1 inh inactive.
`COCCN1Cc2cc(C(=O)OC)c3c(c2C1=O)c1cc(OC)ccc1n3S(=O)(=O)c1ccc(C)cc1` gave ASAP1 GAP inh inactive and ARFGAP1 inh inactive.
For Cc1c(Br)cc(-c2nnco2)cc1Br the results were NRP1-CendR mod 20.8, ASAP1 GAP inh inactive, V-ATPase pH inactive, Granule exo inh inactive and ARFGAP1 inh inactive.
For CN(C)c1ccc(CNCCC(Cc2ccccc2)c2ccco2)cc1 (configuration not stated) the results were NRP1-CendR mod inactive, ASAP1 GAP inh inactive, V-ATPase pH inactive, Granule exo inh inactive and ARFGAP1 inh inactive.
